Measured values as given in PMC9975087 (Cell, 2023).

Tests used:
[1] = target: T1, Acb2 (Pseudomonas phage PaMx33, UniProt A0A1C8HPQ3); assay: HPLC assay of cyclic dinucleotide sequestering by Acb2; assay type: binding; details: 40 μM Acb2 pre-incubated with 4 μM cyclic dinucleotide
[2] = target: T1, Acb2; assay: Isothermal titration calorimetry; assay type: binding
[3] = target: Acb2 Y11A (Pseudomonas phage PaMx33, UniProt A0A1C8HPQ3, Y11A); assay: ITC / native PAGE binding of 3’,3’-cGAMP to Acb2 Y11A mutant; details: ITC and native PAGE
[4] = target: Acb2 K26A (Pseudomonas phage PaMx33, UniProt A0A1C8HPQ3, K26A); assay: ITC / native PAGE binding of 3’,3’-cGAMP to Acb2 K26A mutant; details: ITC and native PAGE
[5] = target: T1, Acb2; assay: Native-PAGE assay of Acb2 with cyclic dinucleotides; assay type: binding; details: Acb2 14.3 μM, cyclic dinucleotide 1.8-7.2 μM
Method in brief: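 Purified Acb2 (14.3 μM) preincubated 10 min at 18°C with cyclic dinucleotide at 1.8, 3.6 or 7.2 μM. Mixtures resolved on 5% native polyacrylamide gels and stained with Coomassie blue.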

[6] = target: CapV (Pseudomonas aeruginosa, UniProt P0DX85); assay: Fluorogenic biochemical assay for CapV phospholipase activity; parameters: species or system P. aeruginosa BWHPSA011 (Pa011); details: 3’,3’-cGAMP 0.025-0.8 μM, other cyclic dinucleotides 0.8 μM
[7] = test system: Acb2 homolog from E. coli phage T4 (gene vs.4); details: cited from earlier work
[8] = target: the molecule itself; assay: crystal structure
[9] = test system: Pa011 CBASS immunity; assay: Plaque assays with PaMx41 phage on Pa011 WT; assay type: cell-based, Pseudomonas aeruginosa; details: variant overexpressed in Pa011 WT, in the presence of CBASS
Method in brief: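 gp24 variants expressed episomally from arabinose-inducible, gentamicin-selected pHERD30T in Pa011 WT and ΔCBASS. Overnight culture (150 μl) mixed with top agar on LB agar. Phage lysate 10-fold serially diluted and spotted (2 μl) onto the solidified top agar; plates incubated at 37°C and titre read from plaques.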

[10] = test system: 3’,3’-cGAMP levels in phage-infected Pa011 cells; assay: Intracellular 3’,3’-cGAMP measurements by ELISA in phage-infected Pa011 cells; assay type: cell-based, Pseudomonas aeruginosa; details: overexpression in phage-infected Pa011 WT cells
[11] = target: T2, CapV (Pseudomonas aeruginosa, UniProt P0DX85); assay: Gel filtration assay of Acb2 with CapV; assay type: binding, P. aeruginosa BWHPSA011 (Pa011); details: molar ratio 5:1
T2 sequence (P0DX85 whole entry, looked up): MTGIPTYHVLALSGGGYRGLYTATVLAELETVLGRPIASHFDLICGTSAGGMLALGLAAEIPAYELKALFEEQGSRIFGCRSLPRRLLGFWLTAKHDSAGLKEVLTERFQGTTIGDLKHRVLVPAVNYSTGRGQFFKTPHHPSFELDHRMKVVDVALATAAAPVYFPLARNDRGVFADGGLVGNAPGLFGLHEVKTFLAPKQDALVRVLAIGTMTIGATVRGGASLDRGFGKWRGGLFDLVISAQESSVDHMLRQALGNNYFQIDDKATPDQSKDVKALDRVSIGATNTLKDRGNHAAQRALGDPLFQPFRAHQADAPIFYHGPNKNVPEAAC
Method in brief: (§1)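 Acb2 (E. coli BL21(DE3), 0.2 mM IPTG at OD600 0.8, 18°C 12 h; Ni-NTA, tag removed with Ulp1, Superdex-200) incubated with His-tagged partner protein at 5:1 molar ratio overnight on ice. Gel filtration was on Superdex-200 increase 10/300 GL in 10 mM Tris–HCl pH 8.0, 200 mM NaCl, 5 mM DTT at 0.5 mL/min. Fractions were analysed by SDS-PAGE with Coomassie staining.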

[12] = target: T3, Cap2 (Pseudomonas aeruginosa, UniProt P0DX87); assay: Gel filtration assay of Acb2 with Cap2; assay type: binding, P. aeruginosa BWHPSA011 (Pa011); details: molar ratio 5:1
T3 sequence (P0DX87 1-543): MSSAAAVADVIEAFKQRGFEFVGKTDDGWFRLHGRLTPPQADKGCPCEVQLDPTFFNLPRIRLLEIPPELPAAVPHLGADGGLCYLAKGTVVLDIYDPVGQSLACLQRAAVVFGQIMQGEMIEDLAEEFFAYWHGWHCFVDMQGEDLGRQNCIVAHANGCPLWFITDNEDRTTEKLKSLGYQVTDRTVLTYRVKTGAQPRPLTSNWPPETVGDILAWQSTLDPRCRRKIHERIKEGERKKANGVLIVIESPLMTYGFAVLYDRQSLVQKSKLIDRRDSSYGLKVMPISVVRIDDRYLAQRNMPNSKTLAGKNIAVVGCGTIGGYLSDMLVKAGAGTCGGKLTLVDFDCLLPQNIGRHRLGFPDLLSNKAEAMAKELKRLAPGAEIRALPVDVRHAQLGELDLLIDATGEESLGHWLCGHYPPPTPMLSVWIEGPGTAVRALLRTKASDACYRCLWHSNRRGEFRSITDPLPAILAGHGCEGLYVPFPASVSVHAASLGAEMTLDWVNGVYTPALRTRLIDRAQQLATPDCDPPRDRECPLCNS
Method in brief: as §1

[13] = target: T4, CdnA (Pseudomonas aeruginosa, UniProt P0DX86); assay: Gel filtration assay of Acb2 with CdnA; assay type: binding, P. aeruginosa BWHPSA011 (Pa011); details: molar ratio 5:1
T4 sequence (P0DX86 1-380): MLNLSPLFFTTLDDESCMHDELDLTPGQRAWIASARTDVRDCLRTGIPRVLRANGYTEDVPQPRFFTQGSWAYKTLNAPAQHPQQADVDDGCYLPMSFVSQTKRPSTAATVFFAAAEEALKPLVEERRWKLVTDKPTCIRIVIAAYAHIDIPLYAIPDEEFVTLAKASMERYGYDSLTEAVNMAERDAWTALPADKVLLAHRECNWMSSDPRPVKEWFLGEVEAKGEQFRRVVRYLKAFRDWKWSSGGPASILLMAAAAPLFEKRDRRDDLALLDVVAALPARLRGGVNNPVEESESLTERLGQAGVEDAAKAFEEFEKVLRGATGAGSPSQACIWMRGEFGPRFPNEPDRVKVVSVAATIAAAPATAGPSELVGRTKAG
Method in brief: as §1

[14] = target: T2, CapV; assay: Fluorogenic biochemical assay for CapV phospholipase activity; parameters: species or system P. aeruginosa BWHPSA011 (Pa011); details: Acb2 or mutant 32 μM preincubated with 0.8 μM 3’,3’-cGAMP for 10 minutes
[15] = target: T5, CdnA-Cap2 complex (Pseudomonas aeruginosa, UniProt P0DX86+P0DX87, C105A/C479A); assay: Gel filtration assay of Acb2 with CdnA-Cap2 complex; assay type: binding, P. aeruginosa BWHPSA011 (Pa011); details: molar ratio 5:1
T5 sequence (P0DX86 1-380): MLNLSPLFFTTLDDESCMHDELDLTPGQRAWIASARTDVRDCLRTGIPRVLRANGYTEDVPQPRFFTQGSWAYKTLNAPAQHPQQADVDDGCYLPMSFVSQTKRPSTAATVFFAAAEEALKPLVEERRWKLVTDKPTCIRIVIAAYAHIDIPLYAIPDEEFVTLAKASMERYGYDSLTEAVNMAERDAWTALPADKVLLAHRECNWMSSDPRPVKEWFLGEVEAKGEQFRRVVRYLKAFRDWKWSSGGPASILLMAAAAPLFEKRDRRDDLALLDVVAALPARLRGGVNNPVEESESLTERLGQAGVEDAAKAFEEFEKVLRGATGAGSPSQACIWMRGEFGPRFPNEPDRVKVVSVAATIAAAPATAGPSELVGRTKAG
T5 sequence (P0DX87 1-543 C105A/C479A): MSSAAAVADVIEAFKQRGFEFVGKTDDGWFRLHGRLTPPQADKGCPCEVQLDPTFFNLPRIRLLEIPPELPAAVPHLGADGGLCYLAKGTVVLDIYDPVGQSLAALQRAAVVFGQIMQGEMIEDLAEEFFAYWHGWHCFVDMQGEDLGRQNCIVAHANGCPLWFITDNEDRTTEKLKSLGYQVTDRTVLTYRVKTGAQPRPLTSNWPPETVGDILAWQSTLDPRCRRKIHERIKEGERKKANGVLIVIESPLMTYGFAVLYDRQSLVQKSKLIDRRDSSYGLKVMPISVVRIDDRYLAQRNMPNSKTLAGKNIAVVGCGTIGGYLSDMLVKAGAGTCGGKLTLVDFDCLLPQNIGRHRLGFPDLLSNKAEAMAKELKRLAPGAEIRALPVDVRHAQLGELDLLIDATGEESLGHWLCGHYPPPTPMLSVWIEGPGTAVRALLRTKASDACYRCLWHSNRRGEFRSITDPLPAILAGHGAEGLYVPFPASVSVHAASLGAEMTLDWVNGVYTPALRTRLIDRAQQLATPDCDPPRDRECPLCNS
Method in brief: as §1

Chain of Acb2 K26A (A0A1C8HPQ3 whole entry K26A): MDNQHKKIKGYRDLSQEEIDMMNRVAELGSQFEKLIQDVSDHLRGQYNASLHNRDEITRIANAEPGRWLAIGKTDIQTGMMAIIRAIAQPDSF
Chain of Acb2 Y11A (A0A1C8HPQ3 whole entry Y11A): as the sequence (A0A1C8HPQ3 whole entry K26A) above, with Y11A, A26K counted along it

## Nc1nc2c(ncn2[C@@H]2O[C@@H]3COP(=O)(O)O[C@H]4[C@@H](O)[C@H](n5cnc6c(=O)[nH]c(N)nc65)O[C@@H]4COP(=O)(O)O[C@H]3[C@H]2O)c(=O)[nH]1 [c-di-GMP]
[1]
  sequestering of cyclic dinucleotide by Acb2 (HPLC): very weak sequestering effect

## O=c1ccn([C@@H]2O[C@@H]3COP(=O)(O)O[C@H]4[C@@H](O)[C@H](n5ccc(=O)[nH]c5=O)O[C@@H]4COP(=O)(O)O[C@H]3[C@H]2O)c(=O)[nH]1 [3’,3’-c-di-UMP]
[2]
  Kd: ~99 nM

## Nc1ncnc2c1ncn2[C@@H]1O[C@@H]2COP(=O)(O)O[C@H]3[C@@H](O)[C@H](n4ccc(=O)[nH]c4=O)O[C@@H]3COP(=O)(O)O[C@H]2[C@H]1O [3’,3’-c-UMP-AMP]
[2]
  Kd: ~97 nM

## Nc1nc2c(ncn2[C@@H]2O[C@@H]3COP(=O)(O)O[C@H]4[C@@H](O)[C@H](n5cnc6c(N)ncnc65)O[C@@H]4COP(=O)(O)O[C@H]3[C@H]2O)c(=O)[nH]1 [3’,3’-cGAMP]
[1]
  sequestering of cyclic dinucleotide by Acb2 (HPLC): depletes detectable
[3]
  binding of 3’,3’-cGAMP to Acb2 Y11A in vitro: abolished
[4]
  binding of 3’,3’-cGAMP to Acb2 K26A in vitro: abolished
[5]
  shift of purified Acb2 protein in native gel: significant shift
[6]
  activation of CapV phospholipase activity: activated
[7]
  Kd: ~30 nM
[2]
  Kd: ~87 nM

## Nc1ncnc2c1ncn2[C@@H]1O[C@@H]2COP(=O)(O)O[C@H]3[C@@H](O)[C@H](n4cnc5c(N)ncnc54)O[C@@H]3COP(=O)(O)O[C@H]2[C@H]1O [c-di-AMP]
[1]
  sequestering of cyclic dinucleotide by Acb2 (HPLC): sequester
[2]
  Kd: ~66 nM

## Nc1nc2c(ncn2[C@@H]2O[C@@H]3COP(=O)(O)O[C@H]4[C@@H](O)[C@H](n5ccc(=O)[nH]c5=O)O[C@@H]4COP(=O)(O)O[C@H]3[C@H]2O)c(=O)[nH]1 [3’,3’-c-UMP-GMP]
[2]
  Kd: ~524 nM

B1: Acb2 (anti-CBASS 2) from phage PaMx33 (natural protein, Pseudomonas aeruginosa phage PaMx33, UniProt A0A1C8HPQ3 1-93, looked up)
chain: MDNQHKKIKGYRDLSQEEIDMMNRVKELGSQFEKLIQDVSDHLRGQYNASLHNRDEITRIANAEPGRWLAIGKTDIQTGMMAIIRAIAQPDSF
[8]
  stoichiometry N: 6

B2: long gp24: 94 a.a. version of PaMx41 gp24 (orf24 X37Q), named Acb2 hereafter (protein)
chain: MDNQHKKIKGYRDLSQEEIDMMNRVKELGSQFEKLIQDVSDHLRGQYNASLHNRDEITRIANAEPGRWLAIGKTDIQTGMMAIIRAIAQPDSF
modifications: left off: His6-SUMO, end not stated, cleaved
[9]
  increase of PaMx41 WT phage titer: ≥ 4 orders of magnitude

B3: Acb2: phage anti-CBASS protein 2, purified from the naturally CBASS-resistant PaMx33 phage; hexameric cyclic dinucleotide sponge (protein)
chain: MDNQHKKIKGYRDLSQEEIDMMNRVKELGSQFEKLIQDVSDHLRGQYNASLHNRDEITRIANAEPGRWLAIGKTDIQTGMMAIIRAIAQPDSF
modifications: left off: His6-SUMO, end not stated, cleaved
[10]
  effect on detectable 3’,3’-cGAMP levels: reduced
[11]
  binding of Acb2 to purified CapV: did not bind
[12]
  binding of Acb2 to purified Cap2: did not bind
[13]
  binding of Acb2 to purified CdnA: did not bind
[14]
  effect on 3’,3’-cGAMP-activated CapV activity: abrogated
[15]
  binding of Acb2 to the CdnA-Cap2 complex: did not bind
